According to ChEMBL document CHEMBL1144617, “Quinoxalinylurea derivatives as a novel class of JSP-1 inhibitors” (Bioorg Med Chem Lett, 2007):

The molecules below were run against T1, Dual specificity protein phosphatase 22 (Homo sapiens, UniProt Q9NRW4) (assay: Inhibition of GST-tagged human recombinant JSP1).
T1 sequence (Q9NRW4 whole entry): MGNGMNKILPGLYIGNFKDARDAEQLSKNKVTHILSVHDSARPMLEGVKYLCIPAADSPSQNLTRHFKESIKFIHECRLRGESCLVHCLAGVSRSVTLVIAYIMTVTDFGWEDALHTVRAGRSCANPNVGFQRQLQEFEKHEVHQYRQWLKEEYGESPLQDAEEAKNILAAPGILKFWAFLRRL
In short: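 Fluorescence kinetic phosphatase assay: 30 nM purified recombinant GST-fused human JSP-1 in 50 mM Bis-Tris pH 6.5, 1 mM EDTA, 1 mM DTT, with 10 µM OMFP as substrate. Hydrolysis followed continuously at excitation 485/emission 535 nm for 3 min; initial rate taken from the linear region of the kinetic curve.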

Point of comparison: `O=C(NC1CCCC1)C1CCCN(C(=O)Nc2ccc3nc(-c4ccco4)c(-c4ccco4)nc3c2)C1` (stereo not drawn), IC50 3.02 µM. Against it:
- Cc1ccc(-c2nc3ccc(NC(=O)N4CCCC(C(=O)NC5CCCC5)C4)cc3nc2-c2ccc(C)cc2)cc1 (stereo not drawn) — higher, > 40 µM
- CCN(CC)C(=O)C1CCCN(C(=O)Nc2ccc3nc(-c4ccccc4)c(-c4ccccc4)nc3c2)C1 (stereo not drawn) — higher, > 40 µM
- CCN(CC)C(=O)C1CCCN(C(=O)Nc2ccc3nc(-c4ccc(C)cc4)c(-c4ccc(C)cc4)nc3c2)C1 (stereo not drawn) — higher, > 40 µM
- O=C(NC1CCCCC1)C1CCCN(C(=O)Nc2ccc3nc(-c4ccc(F)cc4)c(-c4ccc(F)cc4)nc3c2)C1 (stereo not drawn) — higher, > 40 µM
- O=C(Nc1ccc2nc(-c3ccc(Br)cc3)c(-c3ccc(Br)cc3)nc2c1)N1CCCC(C(=O)N2CCCC2)C1 (stereo not drawn) — higher, > 40 µM
- COc1nc2ccc(NC(=O)N3CCCC(C(=O)N4CCCCC4)C3)cc2nc1OC (stereo not drawn) — higher, > 100 µM
- COc1nc2ccc(NC(=O)N3CCCC(C(=O)NC4CCCCC4)C3)cc2nc1OC (stereo not drawn) — higher, > 100 µM
- CCCCN(C)C(=O)C1CCCN(C(=O)Nc2ccc3nc(-c4ccco4)c(-c4ccco4)nc3c2)C1 (stereo not drawn) — 1.8-fold higher, 5.55 µM
- CCCCN(CC)C(=O)C1CCCN(C(=O)Nc2ccc3nc(-c4ccco4)c(-c4ccco4)nc3c2)C1 (stereo not drawn) — within 1.5-fold, 2.35 µM
- CCCN(CCC)C(=O)C1CCCN(C(=O)Nc2ccc3nc(-c4ccco4)c(-c4ccco4)nc3c2)C1 (stereo not drawn) — within 1.5-fold, 2.5 µM
- CC(C)NC(=O)C1CCCN(C(=O)Nc2ccc3nc(-c4ccco4)c(-c4ccco4)nc3c2)C1 (stereo not drawn) — higher, > 40 µM
- CC(C)CNC(=O)C1CCCN(C(=O)Nc2ccc3nc(-c4ccco4)c(-c4ccco4)nc3c2)C1 (stereo not drawn) — 2.8-fold higher, 8.36 µM
- CCN(CC)C(=O)C1CCCN(C(=O)Nc2ccc3nc(-c4ccco4)c(-c4ccco4)nc3c2)C1 (stereo not drawn) — 4-fold higher, 12 µM
- O=C(NC1CCCCC1)C1CCCN(C(=O)Nc2ccc3nc(-c4ccco4)c(-c4ccco4)nc3c2)C1 (stereo not drawn) — within 1.5-fold, 2.25 µM
- O=C(Nc1ccc2nc(-c3ccccc3)c(-c3ccccc3)nc2c1)N1CCCC(C(=O)N2CCCCC2)C1 (stereo not drawn) — higher, > 40 µM
- CN(C)C(=O)C1CCCN(C(=O)Nc2ccc3nc(-c4ccco4)c(-c4ccco4)nc3c2)C1 (stereo not drawn) — higher, > 40 µM
- CCNC(=O)C1CCCN(C(=O)Nc2ccc3nc(-c4ccco4)c(-c4ccco4)nc3c2)C1 (stereo not drawn) — higher, > 40 µM
- CCCCNC(=O)C1CCCN(C(=O)Nc2ccc3nc(-c4ccco4)c(-c4ccco4)nc3c2)C1 (stereo not drawn) — within 1.5-fold, 2.79 µM
- CCN(CC)C(=O)C1CCCN(C(=O)Nc2ccc3nc(-c4ccc(Br)cc4)c(-c4ccc(Br)cc4)nc3c2)C1 (stereo not drawn) — higher, > 40 µM
- CC(C)(C)NC(=O)C1CCCN(C(=O)Nc2ccc3nc(-c4ccco4)c(-c4ccco4)nc3c2)C1 (stereo not drawn) — 2.7-fold higher, 8.05 µM
- CCN(CC)C(=O)C1CCCN(C(=O)Nc2ccc3nc(-c4ccc(F)cc4)c(-c4ccc(F)cc4)nc3c2)C1 (stereo not drawn) — higher, > 40 µM
- O=C(Nc1ccc2nc(-c3ccco3)c(-c3ccco3)nc2c1)N1CCCC(C(=O)N2CCCCC2)C1 (stereo not drawn) — 2.8-fold higher, 8.39 µM
